{"source": "ChEMBL document CHEMBL2062382", "about": "“Bicyclic C21 terpenoids from the marine sponge Clathria compressa” (J Nat Prod, 2012)", "key": {"[1]": {"test": "Cytotoxicity against human BG02 cells at 40 uM", "assay_type": "cell-based", "details": "bg02, 40 µM", "summary_of_the_method": "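Growth inhibition of human embryonic stem cells (BG02) was tracked by real-time cell electronic sensing (RT-CES) in a 96-well format, with each compound tested at 40 µM.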"}, "Staphylococcus aureus [2]": {"system": "Staphylococcus aureus", "test": "Antibacterial activity against Staphylococcus aureus ATCC 6538P after 20 hrs by broth microdilution method", "assay_type": "functional", "summary_of_the_method": "(§1)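 Strains are grown on Müller-Hinton agar at 37 °C for 24 h, then in Müller-Hinton broth at 37 °C for 24 h. Mid-log cells at an initial 600 nm absorbance of 0.001 are exposed to two-fold serial dilutions from 0.01 to 128 µg/mL, in duplicate. Samples are dissolved in 5% DMSO/H2O, giving final DMSO below 0.5% in wells and matched in controls. Methicillin is the reference. MIC is read after 20 h at 37 °C with gentle shaking.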"}, "Staphylococcus aureus [3]": {"system": "Staphylococcus aureus", "test": "Antibacterial activity against methicillin-resistant Staphylococcus aureus ATCC 33591 after 20 hrs by broth microdilution method", "assay_type": "functional", "details": "ATCC 33591, 20 h", "summary_of_the_method": "(§2)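 ATCC strains grown on Müller-Hinton agar 37 °C 24 h, then in Müller-Hinton broth 37 °C 24 h. MIC by two-fold serial broth microdilution, 0.01 to 128 μg/mL; samples dissolved in 5% DMSO in water, final DMSO below 0.5% in all wells, duplicate. Mid-log cells at initial A600 0.001; read after 20 h at 37 °C with gentle shaking. Methicillin control included.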"}, "Staphylococcus aureus [4]": {"system": "Staphylococcus aureus", "test": "Antibacterial activity against vancomycin-resistant Staphylococcus aureus after 20 hrs by broth microdilution method", "assay_type": "functional", "summary_of_the_method": "as §2"}, "Escherichia coli": {"system": "Escherichia coli", "test": "Antibacterial activity against Escherichia coli KCTC 1923 at 128 ug/ml after 20 hrs by broth microdilution method", "assay_type": "functional, organism-based"}, "Klebsiella pneumoniae": {"system": "Klebsiella pneumoniae", "test": "Antibacterial activity against Klebsiella pneumoniae ATCC 10031 at 128 ug/ml after 20 hrs by broth microdilution method", "assay_type": "functional, organism-based", "summary_of_the_method": "as §1"}, "Staphylococcus aureus [5]": {"system": "Staphylococcus aureus", "test": "Antibacterial activity against Staphylococcus aureus ATCC 6538P up to 128 ug/ml after 20 hrs by broth microdilution method", "assay_type": "functional, organism-based", "summary_of_the_method": "as §1"}, "Staphylococcus aureus [6]": {"system": "Staphylococcus aureus", "test": "Antibacterial activity against methicillin-resistant Staphylococcus aureus ATCC 33591 up to 128 ug/ml after 20 hrs by broth microdilution method", "assay_type": "functional, organism-based", "summary_of_the_method": "as §2"}, "Staphylococcus aureus [7]": {"system": "Staphylococcus aureus", "test": "Antibacterial activity against vancomycin-resistant Staphylococcus aureus up to 128 ug/ml after 20 hrs by broth microdilution method", "assay_type": "functional, organism-based", "summary_of_the_method": "as §2"}}, "note": "Active and inactive are the calls of the source. The calls are words filed in the database; no cut-off is given here."}
{"smiles": "C=C1CC[C@@H]2[C@](C)(CCC[C@@]2(C)/C=C/C=C(C)C)[C@H]1CC(=O)O", "note": "(relative stereo)", "values": [{"measurement": "Activity", "setting": "[1]", "value": "Non-toxic"}, {"measurement": "MIC", "setting": "Staphylococcus aureus [2]", "value": 32, "unit": "µg/mL"}, {"measurement": "MIC", "setting": "Staphylococcus aureus [3]", "value": 64, "unit": "µg/mL"}, {"measurement": "MIC", "setting": "Staphylococcus aureus [4]", "value": 64, "unit": "µg/mL"}, {"measurement": "Activity", "setting": "Escherichia coli", "value": "inactive"}, {"measurement": "Activity", "setting": "Klebsiella pneumoniae", "value": "inactive"}]}
{"smiles": "C=C1CC[C@@H]2[C@](C)(CCC[C@@]2(C)/C=C/C=C(C)C)[C@H]1CC(=O)NCCS(=O)(=O)O", "note": "(relative stereo)", "values": [{"measurement": "Activity", "setting": "[1]", "value": "Non-toxic"}, {"measurement": "Activity", "setting": "Staphylococcus aureus [5]", "value": "inactive"}, {"measurement": "Activity", "setting": "Staphylococcus aureus [6]", "value": "inactive"}, {"measurement": "Activity", "setting": "Staphylococcus aureus [7]", "value": "inactive"}, {"measurement": "Activity", "setting": "Escherichia coli", "value": "inactive"}, {"measurement": "Activity", "setting": "Klebsiella pneumoniae", "value": "inactive"}]}
{"smiles": "C=C1CC[C@@H]2[C@](C)(CCC[C@@]2(C)/C=C/C(O)C(C)(C)O)[C@H]1CC(=O)NCCS(=O)(=O)O", "note": "(relative stereo)", "values": [{"measurement": "Activity", "setting": "[1]", "value": "Non-toxic"}, {"measurement": "Activity", "setting": "Staphylococcus aureus [5]", "value": "inactive"}, {"measurement": "Activity", "setting": "Staphylococcus aureus [6]", "value": "inactive"}, {"measurement": "Activity", "setting": "Staphylococcus aureus [7]", "value": "inactive"}, {"measurement": "Activity", "setting": "Escherichia coli", "value": "inactive"}, {"measurement": "Activity", "setting": "Klebsiella pneumoniae", "value": "inactive"}]}
